Measured values as given in publication PMC7286548 (Cell chemical biology, 2020).
Each block holds one compound with its values, some of them ahead of it.

Key:
PI5P4Kα [1] = target: T1, PI5P4Kα (Homo sapiens, UniProt P48426); assay: Radiometric TLC kinase assay; format: biochemical
T1 sequence (P48426 1-406): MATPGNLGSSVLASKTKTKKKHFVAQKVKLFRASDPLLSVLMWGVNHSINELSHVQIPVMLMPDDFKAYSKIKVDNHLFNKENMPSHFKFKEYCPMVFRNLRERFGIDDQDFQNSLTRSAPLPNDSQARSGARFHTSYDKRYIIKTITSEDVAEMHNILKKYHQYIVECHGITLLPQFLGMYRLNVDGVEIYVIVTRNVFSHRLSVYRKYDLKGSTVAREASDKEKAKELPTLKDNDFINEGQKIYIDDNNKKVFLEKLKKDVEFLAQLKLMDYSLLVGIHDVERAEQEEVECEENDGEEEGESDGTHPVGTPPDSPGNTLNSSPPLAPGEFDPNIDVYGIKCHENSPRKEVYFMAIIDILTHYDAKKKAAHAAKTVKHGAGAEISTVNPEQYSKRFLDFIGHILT
Method in brief: (§1)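 Purified PI5P4K (0.1 μg) was preincubated with DMSO or test compound at various concentrations in 50 mM HEPES pH 7.4, 10 mM MgCl2. Sonicated lipid substrate, 10 μM unlabeled ATP and [γ-32P]ATP were then added. Reaction ran 10 min at room temperature. Radiolabeled PI(4,5)P2 product was quantified by phosphorimager.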

PI5P4Kβ [2] = target: T2, PI5P4Kβ (Homo sapiens, UniProt P78356); assay: Radiometric TLC kinase assay; format: biochemical
T2 sequence (P78356 1-416): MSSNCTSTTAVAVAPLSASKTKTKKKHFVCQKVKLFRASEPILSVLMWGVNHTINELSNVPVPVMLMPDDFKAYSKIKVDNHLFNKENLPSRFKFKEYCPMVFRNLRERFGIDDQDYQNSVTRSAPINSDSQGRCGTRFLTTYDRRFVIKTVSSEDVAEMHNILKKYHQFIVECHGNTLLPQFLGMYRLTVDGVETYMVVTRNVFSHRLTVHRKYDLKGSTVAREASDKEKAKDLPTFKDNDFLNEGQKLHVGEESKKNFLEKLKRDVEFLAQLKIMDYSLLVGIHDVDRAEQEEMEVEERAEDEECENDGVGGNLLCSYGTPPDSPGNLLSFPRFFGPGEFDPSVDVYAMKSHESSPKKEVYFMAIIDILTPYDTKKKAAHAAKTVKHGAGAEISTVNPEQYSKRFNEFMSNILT
Method in brief: as §1

PI5P4Kγ = target: T3, PI5P4Kγ (Homo sapiens, UniProt Q8TBX8); assay: Radiometric TLC kinase assay; format: biochemical; settings: Fig. S1B-C
T3 sequence (Q8TBX8 1-421): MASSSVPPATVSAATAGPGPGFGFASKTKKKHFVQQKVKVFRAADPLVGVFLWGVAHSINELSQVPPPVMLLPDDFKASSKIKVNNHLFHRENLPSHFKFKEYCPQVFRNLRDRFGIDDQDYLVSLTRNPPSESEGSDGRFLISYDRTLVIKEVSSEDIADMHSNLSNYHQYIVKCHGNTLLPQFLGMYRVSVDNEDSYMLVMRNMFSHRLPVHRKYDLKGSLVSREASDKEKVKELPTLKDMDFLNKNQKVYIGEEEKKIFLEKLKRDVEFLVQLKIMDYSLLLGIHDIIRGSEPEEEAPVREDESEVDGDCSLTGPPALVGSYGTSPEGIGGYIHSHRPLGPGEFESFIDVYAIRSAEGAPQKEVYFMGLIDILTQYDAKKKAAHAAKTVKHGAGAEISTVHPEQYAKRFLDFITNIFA

[3] = target: top off-targets except for BRK and ABL1; assay: Z'LYTE kinase assay; format: biochemical; settings: Fig. S4A
Method in brief: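 ATP at apparent Km. Kinases tested were TYK2, RPS6KA4 (MSK2), CSNK2A2 (CK2α2), KIT and PDGFRB.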

HeLa cells [4] = assay: RFP-GFP-LC3B tandem sensor autophagy flux assay; format: cell-based; settings: 1 μM, 16 hours
Method in brief: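 HeLa cells (DMEM, 10% FBS) on coverslip-bottomed dishes were transduced with 40 particles/cell of the RFP-GFP-LC3B tandem sensor and cultured 16–24h. They were then exposed to DMSO, 50 μM chloroquine or 1 μM test compound for 16h. Live imaging at 37°C in phenol red-free DMEM by spinning-disk confocal microscopy.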

PI5P4Kβ [5] = target: T2, PI5P4Kβ; assay: Intact electrospray MS covalent labeling; format: binding; settings: within 2 h; 5 μM inhibitor, 37°C
Method in brief: (§2)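 Intact mass read by LC-ESI-MS on reversed phase. Modified site mapped by TCEP (10 mM final) reduction, iodoacetamide (22.5 mM final) alkylation, Asp-N or Glu-C digestion overnight at 37°C, then nanoLC-MS.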

PIKfyve [6] = assay: Vacuolar enlargement assay in Vero cells; format: cell-based
PI4P5Kγ = PI4P5Kγ (Homo sapiens, UniProt O60331); assay: Lipid kinase off-target inhibition assay; format: biochemical; settings: Fig. S3C
PIKfyve [7] = target: T4, PIKfyve (Homo sapiens, UniProt Q9Y2I7); assay: Fixed time-point ADP-Glo assay; format: biochemical
PI4P5Kα = PI4P5Kα (Homo sapiens, UniProt Q99755); assay: Lipid kinase off-target inhibition assay; format: biochemical; settings: Fig. S3C
PI5P4K = assay: Competitive streptavidin pulldown after pre-treating HEK293T cells; format: cell-based
Method in brief: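 HEK293T cells grown to 90–95% confluence were pretreated 6h with DMSO or varying test compound concentrations, then washed twice in cold PBS. Lysis on ice 60 min with protease inhibitors, cleared 20,000 × g 15 min at 4°C, protein-equalized by BCA. Lysates were rotated overnight at 4°C with 1 μM biotinylated probe, then 2h at RT, then on streptavidin resin 2h at 4°C. Beads washed ×5, boiled in LDS 95°C 10 min, immunoblotted.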

PIKfyve [8] = target: T4, PIKfyve; assay: DiscoverX KINOMEScan; format: binding
HeLa cells [9] = assay: TFEB nuclear localization immunofluorescence; format: cell-based; settings: 0.25-1.0 μM overnight
AML/ALL cell lines = assay: 72 h Cell-Titer Glo proliferation assay; format: cell-based; settings: all six AML/ALL cell lines
Method in brief: (§3)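 Cells plated in 96- or 384-well format and treated with test compound over a concentration range for 72h. Viability read by CellTiter-Glo luminescence. Leukemia lines cultured per ATCC/DSMZ recommendations in 5% CO2. K562 and KU812F came from an outside lab.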

PI5P4Kα [10] = target: T1, PI5P4Kα; assay: Intact electrospray MS covalent labeling; format: binding; settings: within 2 h; 5 μM inhibitor, 37°C
Method in brief: as §2

PI4P5Kβ = PI4P5Kβ (Homo sapiens, UniProt O14986); assay: Lipid kinase off-target inhibition assay; format: biochemical; settings: Fig. S3C
K562 and KU812F = assay: Proliferation of BCR-ABL translocation containing cell lines; format: cell-based; settings: Fig. S4C
Method in brief: as §3

T4 sequence (Q9Y2I7 whole entry): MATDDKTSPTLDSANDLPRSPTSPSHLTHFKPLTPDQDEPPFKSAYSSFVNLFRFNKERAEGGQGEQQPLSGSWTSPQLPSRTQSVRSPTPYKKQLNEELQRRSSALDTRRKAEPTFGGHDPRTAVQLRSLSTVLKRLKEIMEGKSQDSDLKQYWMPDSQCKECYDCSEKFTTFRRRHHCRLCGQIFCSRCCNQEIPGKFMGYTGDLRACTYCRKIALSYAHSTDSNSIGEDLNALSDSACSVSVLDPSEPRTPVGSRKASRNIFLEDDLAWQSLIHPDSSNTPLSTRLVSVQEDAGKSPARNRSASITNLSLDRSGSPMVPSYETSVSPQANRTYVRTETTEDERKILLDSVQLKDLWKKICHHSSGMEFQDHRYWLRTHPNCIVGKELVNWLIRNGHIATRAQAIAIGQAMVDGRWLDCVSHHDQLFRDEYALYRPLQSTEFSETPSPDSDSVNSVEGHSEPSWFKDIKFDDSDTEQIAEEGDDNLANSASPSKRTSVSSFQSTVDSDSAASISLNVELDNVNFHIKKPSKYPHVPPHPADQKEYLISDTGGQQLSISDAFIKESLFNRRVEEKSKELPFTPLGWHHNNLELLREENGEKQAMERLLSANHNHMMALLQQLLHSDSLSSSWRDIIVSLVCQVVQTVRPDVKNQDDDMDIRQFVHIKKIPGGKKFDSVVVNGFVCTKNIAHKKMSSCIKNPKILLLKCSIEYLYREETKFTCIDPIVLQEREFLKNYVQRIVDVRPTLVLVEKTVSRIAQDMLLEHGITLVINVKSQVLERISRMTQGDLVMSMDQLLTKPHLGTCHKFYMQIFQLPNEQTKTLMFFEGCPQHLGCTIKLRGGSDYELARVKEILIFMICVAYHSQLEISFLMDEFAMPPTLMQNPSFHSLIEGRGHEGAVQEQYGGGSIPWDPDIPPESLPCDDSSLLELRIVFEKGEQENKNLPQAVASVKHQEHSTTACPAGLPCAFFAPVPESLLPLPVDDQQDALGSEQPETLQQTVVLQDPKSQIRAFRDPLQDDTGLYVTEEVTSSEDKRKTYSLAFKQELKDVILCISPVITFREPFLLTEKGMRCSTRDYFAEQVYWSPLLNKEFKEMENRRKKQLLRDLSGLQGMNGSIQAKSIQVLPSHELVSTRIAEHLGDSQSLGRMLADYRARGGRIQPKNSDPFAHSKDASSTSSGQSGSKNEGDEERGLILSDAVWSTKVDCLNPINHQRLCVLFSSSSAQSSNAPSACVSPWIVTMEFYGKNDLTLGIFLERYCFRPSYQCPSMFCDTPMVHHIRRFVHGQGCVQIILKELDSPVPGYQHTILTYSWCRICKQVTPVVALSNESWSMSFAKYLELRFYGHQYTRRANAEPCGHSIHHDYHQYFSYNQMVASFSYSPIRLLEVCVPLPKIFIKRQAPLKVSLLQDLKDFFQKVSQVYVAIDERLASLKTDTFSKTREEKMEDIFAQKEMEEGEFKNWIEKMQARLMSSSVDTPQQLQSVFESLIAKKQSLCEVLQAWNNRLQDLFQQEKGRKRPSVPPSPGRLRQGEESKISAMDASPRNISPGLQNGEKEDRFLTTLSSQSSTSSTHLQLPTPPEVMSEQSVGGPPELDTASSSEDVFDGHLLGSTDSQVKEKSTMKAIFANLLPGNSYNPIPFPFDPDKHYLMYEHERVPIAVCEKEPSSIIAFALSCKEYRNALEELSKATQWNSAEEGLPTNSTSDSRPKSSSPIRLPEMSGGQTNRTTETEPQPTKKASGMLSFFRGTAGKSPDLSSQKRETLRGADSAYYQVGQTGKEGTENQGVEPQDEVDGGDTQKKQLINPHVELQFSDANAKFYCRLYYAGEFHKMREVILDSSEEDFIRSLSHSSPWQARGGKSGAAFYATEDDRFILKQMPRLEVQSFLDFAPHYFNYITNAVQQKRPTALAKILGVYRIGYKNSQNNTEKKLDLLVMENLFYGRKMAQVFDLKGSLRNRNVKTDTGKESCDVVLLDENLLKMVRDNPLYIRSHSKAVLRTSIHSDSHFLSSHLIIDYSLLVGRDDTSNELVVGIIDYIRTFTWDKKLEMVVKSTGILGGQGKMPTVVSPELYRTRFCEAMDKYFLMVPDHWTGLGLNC
PI4P5Kβ, sequence (O14986 whole entry): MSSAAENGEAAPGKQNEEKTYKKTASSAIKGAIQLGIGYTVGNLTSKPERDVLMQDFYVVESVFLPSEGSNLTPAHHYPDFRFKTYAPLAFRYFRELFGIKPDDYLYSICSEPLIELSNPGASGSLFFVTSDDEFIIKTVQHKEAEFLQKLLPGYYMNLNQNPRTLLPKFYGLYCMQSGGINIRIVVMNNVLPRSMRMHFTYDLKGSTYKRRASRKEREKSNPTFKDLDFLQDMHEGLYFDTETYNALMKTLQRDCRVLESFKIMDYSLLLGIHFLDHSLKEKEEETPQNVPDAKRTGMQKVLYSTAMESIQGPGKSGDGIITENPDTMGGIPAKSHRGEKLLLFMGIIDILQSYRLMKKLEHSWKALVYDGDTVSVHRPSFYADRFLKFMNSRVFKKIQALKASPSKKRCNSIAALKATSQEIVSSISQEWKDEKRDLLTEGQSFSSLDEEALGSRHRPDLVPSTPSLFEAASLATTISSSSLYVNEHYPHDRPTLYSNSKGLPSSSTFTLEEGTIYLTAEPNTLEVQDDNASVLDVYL
PI4P5Kγ, sequence (O60331 whole entry): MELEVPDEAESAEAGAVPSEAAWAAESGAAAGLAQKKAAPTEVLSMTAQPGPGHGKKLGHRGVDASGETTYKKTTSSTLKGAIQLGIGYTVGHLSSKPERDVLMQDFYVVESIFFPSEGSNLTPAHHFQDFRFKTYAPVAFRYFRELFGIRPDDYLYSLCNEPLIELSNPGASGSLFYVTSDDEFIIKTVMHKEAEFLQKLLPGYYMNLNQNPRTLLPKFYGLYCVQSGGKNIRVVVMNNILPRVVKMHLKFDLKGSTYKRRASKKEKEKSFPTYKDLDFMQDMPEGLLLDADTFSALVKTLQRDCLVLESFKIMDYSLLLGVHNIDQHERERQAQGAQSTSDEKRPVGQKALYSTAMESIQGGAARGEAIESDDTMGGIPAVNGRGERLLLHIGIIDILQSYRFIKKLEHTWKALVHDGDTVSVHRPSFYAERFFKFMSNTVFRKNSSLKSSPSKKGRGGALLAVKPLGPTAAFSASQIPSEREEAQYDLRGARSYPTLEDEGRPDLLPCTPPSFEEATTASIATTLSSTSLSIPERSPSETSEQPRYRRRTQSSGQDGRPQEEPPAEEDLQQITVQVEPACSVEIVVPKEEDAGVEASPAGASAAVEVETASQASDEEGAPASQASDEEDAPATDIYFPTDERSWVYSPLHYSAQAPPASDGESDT
PI4P5Kα, sequence (Q99755 whole entry): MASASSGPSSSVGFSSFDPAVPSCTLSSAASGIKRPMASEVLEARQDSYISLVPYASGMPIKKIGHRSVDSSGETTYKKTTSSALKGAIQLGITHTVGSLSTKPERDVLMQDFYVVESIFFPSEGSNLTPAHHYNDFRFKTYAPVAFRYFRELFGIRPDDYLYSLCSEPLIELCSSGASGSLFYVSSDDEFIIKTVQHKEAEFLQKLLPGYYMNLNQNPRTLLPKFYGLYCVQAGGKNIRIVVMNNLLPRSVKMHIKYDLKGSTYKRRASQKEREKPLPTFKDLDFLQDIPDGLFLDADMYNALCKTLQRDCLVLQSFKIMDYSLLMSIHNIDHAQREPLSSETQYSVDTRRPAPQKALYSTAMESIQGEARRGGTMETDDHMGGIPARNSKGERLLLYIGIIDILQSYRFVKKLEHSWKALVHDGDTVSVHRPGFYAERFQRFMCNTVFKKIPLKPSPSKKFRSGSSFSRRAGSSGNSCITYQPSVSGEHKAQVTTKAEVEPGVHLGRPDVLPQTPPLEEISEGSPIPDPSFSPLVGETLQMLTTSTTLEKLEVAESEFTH

inhibition of kinase activity (in words) (PI5P4Kα [1]; Fig. S1B-C): inhibit
inhibition of kinase activity (in words) (PI5P4Kβ [2]; Fig. S1B-C): inhibit
inhibition of kinase activity (in words) (PI5P4Kγ): inhibit
Structure (SMILES): CN(C)C/C=C/C(=O)Nc1cccc(C(=O)Nc2ccc(Nc3nccc(-c4cccnc4)n3)cc2)c1 [JNK-IN-7, reference compound]

Structure (SMILES): CN(C)C/C=C/C(=O)Nc1ccc(C(=O)Nc2cccc(Nc3cc(-c4c[nH]c5ccccc45)ncn3)c2)cc1 [THZ-P1-2]
IC50 (in words) [3]: micromolar range
inhibition of PI-4,5-P2 formation (PI5P4Kα [1]; 0.7 μM): approximately 75%
GFP signal of RFP-GFP-LC3B sensor (in words) (HeLa cells [4]): marked increase
RFP signal of RFP-GFP-LC3B sensor (in words) (HeLa cells [4]): moderate increase
covalent labeling (PI5P4Kβ [5]): 100%
inhibition of PIKfyve in cells (in words) (PIKfyve [6]; 1 μM): failed to show inhibition
IC50 (in words) (PI4P5Kγ): low micromolar
IC50 (PIKfyve [7]): 40 nM
IC50 (in words) (PI4P5Kα): low micromolar
earliest time of on-target engagement in washout pulldown (PI5P4K; 1 μM compound treatment, washout at 2 and 4 hours): 2 h
competition of pulldown by 1 μM dtb-THZ-P1-2 (in words) (PI5P4K; pre-treatment of HEK293T cells): compete and block pulldown
% DMSO control (PIKfyve [8]): 6.4 % DMSO control
nuclear TFEB accumulation (in words) (HeLa cells [9]): increase
anti-proliferative IC50 (in words) (AML/ALL cell lines): low micromolar range
covalent labeling (PI5P4Kα [10]): 100%
IC50 (in words) (PI4P5Kβ): low micromolar
inhibition of PI-4,5-P2 formation (PI5P4Kβ [2]; 0.7 μM): ~50%
potency at killing cells versus imatinib, nilotinib and dasatinib (in words) (K562 and KU812F): markedly less potent

Structure (SMILES): Cc1cccc(/C=N/Nc2cc(N3CCOCC3)nc(OCCc3ccccn3)n2)c1 [apilimod, reference compound]
concentration causing substantial vacuolar enlargement (PIKfyve [6]; positive control): 10 nM
